# Compounds with a hit are over-represented: about 3.7% of the library has one in this group of screens.
# hERG rescue: compounds protecting human hERG from proarrhythmic drug block | CHO-hERG, FluxOR thallium flux, dofetilide IC70 present | Q12809 | activation (rescue from dofetilide block), less the hit threshold, % at 10 µM | actives 0.51% (n = 310,000);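 active = activation above the mean of controls blocked by dofetilide plus 5 SD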;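 also: thallium influx through hERG after potassium depolarization seen as dye fluorescence rise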
# KCNQ1 block: inhibitors of human KCNQ1 potassium channel; P51787; CHO-K1 KCNQ1, FluxOR thallium flux fluorescence; hits give high values; B-score at 10 µM; actives 1.3% (n = 310,000); AID 2642;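 active = compounds whose thallium flux B-score, printed positive for inhibition, exceeds three library SD while starting fluorescence stays within three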;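 also: channel opened by potassium depolarization with thallium stimulus after 20 min compound exposure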
# Kir21 inh: blocks the mouse Kir2.1 inward-rectifier potassium channel. HEK293-Kir2.1, FluxOR thallium flux fluorescence; hits give low values. B-score at 10 µM. actives 0.85% (n = 310,000). AID 1672;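 active = fluorescence ratio B-score at or below minus 3 SD of library scores, with starting-brightness B-score within 2 SD, cut at about -4.2 in these data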;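 also: channel flux triggered by added potassium and thallium sulfate stimulus; B-score of peak minus minimum fluorescence over baseline after thallium stimulus; more negative B-score means stronger Kir2.1 block with less thallium influx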
# KCNK3 inh: human KCNK3 channel inhibition, primary screen; CHO-KCNK3 thallium flux, FluxOR fluorescence; hits give low values; B-score at 10 µM; O14649; actives 0.84% (n = 340,000);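 active = B-score under library mean minus 4 SD, starting fluorescence ratio at most library mean plus 5 SD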;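 also: more negative B-score means stronger inhibition of thallium flux through KCNK3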
# Target sequence (O14649 whole entry, looked up): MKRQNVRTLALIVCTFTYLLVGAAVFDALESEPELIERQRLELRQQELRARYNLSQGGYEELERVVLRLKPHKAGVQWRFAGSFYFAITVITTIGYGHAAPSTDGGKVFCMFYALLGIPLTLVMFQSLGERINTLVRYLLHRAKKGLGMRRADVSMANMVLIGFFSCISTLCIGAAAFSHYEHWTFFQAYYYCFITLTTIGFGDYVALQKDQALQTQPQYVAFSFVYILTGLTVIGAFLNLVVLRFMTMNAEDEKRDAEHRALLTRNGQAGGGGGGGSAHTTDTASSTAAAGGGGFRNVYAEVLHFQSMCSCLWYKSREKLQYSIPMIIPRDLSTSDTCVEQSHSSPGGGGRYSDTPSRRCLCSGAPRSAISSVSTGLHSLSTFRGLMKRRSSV
# KCNK9 block: human KCNK9 channel inhibition; Q9NPC2; HEK293 KCNK9, FluxOR thallium flux fluorescence; hits give low values; B-score at 10 µM; actives 1.2% (n = 310,000); AID 488922;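 active = ratio B-score over 3 SD below the library mean, with starting fluorescence within 5 SD of its mean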;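 also: negative B-score means less thallium flux so channel inhibition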
# KCNQ1 pot: potentiators or activators of human KCNQ1 potassium channel. CHO-K1 KCNQ1, thallium flux FluxOR fluorescence; hits give high values. actives 0.35% (n = 310,000). AID 2648. B-score at 10 µM. P51787;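 active = fluorescence ratio B-score, a plate-corrected score, at least three library SD, with initial intensity B-score within 5 SD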
#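 Assay system: stable KCNQ1 CHO-K1 line; medium: assay buffer, equal DMSO in all wells; timing: 90 min dye loading and 20 min compound exposure, both at room temperature; technique: kinetic FluxOR thallium fluorescence, 10-s 1-Hz baseline, 110-s post-stimulus read; read-out basis: B score of baseline-normalized fluorescence ratio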
# KCNK9 inh conf: confirmation of human KCNK9 potassium channel inhibitors; shares compounds with KCNK9 block; HEK293 KCNK9 cells, FluxOR thallium flux fluorescence; inhibition, % at 10 µM; actives 43% (n = 4,900); AID 492992;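 active = thallium signal inhibited by more than 5 SD of the compound-free buffer control wells, on both duplicate plates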;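 also: 0% = assay buffer control wells without compound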
# Kir21 sel: tests whether KCNK9 modulators also affect mouse Kir2.1 | shares compounds with KCNK9 block | Kir2.1 cells, FluxOR thallium flux fluorescence | inhibition, % at 10 µM | actives 4% (n = 4,900) | AID 492993;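 active = thallium signal drop more than 5 SD beyond the mean of the no-compound control wells, seen in both duplicate plates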;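 also: signal is fluorescence rise after thallium addition divided by baseline fluorescence; plate controls were assay buffer only for no effect and full block by chlorpromazine control for full effect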
# HEK293 Tl ctr: non-induced cell nonspecific activity of KCNK9 modulators. shares compounds with KCNK9 block. non-induced KCNK9-HEK293, FluxOR thallium flux. inhibition, % at 10 µM. actives 40% (n = 4,900);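 active = thallium signal drop beyond 5 SD of the untreated control mean, on both duplicate plates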;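 also: plate controls were buffer only IC0 wells for no effect and SID17386958 at its maximal inhibitory level for full effect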
# KCNK3 inh conf: confirmation of human KCNK3 two-pore domain potassium channel inhibitors. actives 99% (n = 2,400). AID 651638. shares compounds with KCNK3 inh. CHO-KCNK3 thallium flux, FluxOR fluorescence; 0% buffer, 100% carvedilol maximal block. ratio percent of control, % at 10 µM;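 active = ratio percent of control, averaged over triplicates, above buffer control mean plus 5 SD, cut at about 64% in these data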;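 also: ratio is the fluorescence rise from min to max over baseline after thallium stimulus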
# KCNK3 noninduced: KCNK3 inhibitor counter-screen hit in non-induced cells | shares compounds with KCNK3 inh | non-induced KCNK3 parental cells, FluxOR thallium flux; hits give low values | thallium flux ratio (lower = more inhibition) at 10 µM | actives 40% (n = 2,400) | AID 651747;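 active = thallium flux ratio, averaged over three wells, more than 5 SD below the buffer control mean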;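 also: host cells are CHO cells without KCNK3 induction; ratio is peak minus trough fluorescence over baseline then normalized to buffer controls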
# Active calls of the source: *; i = inactive; . = no result given.
SMILES,hERG rescue,KCNQ1 block,Kir21 inh,KCNK3 inh,KCNK9 block,KCNQ1 pot,KCNK9 inh conf,Kir21 sel,HEK293 Tl ctr,KCNK3 inh conf,KCNK3 noninduced
COc1ccc(C2CC(c3cccs3)=NN2C(=O)COC(=O)C2CCCCC2)cc1OC (stereo not given),-11.3,i,1.89,-9.58*,-14.8*,i,43.0%*,i,37.5%*,103.3*,i
COC(=O)c1c(NC(=O)CCc2ccc(C)o2)sc(C)c1C,-12.1,i,-0.49,i,i,i,.,.,.,.,.
c1coc(CN(Cc2ccco2)c2ncnc3c2oc2ccccc23)c1,-9.1,i,0.05,-12.1*,-18.3*,i,70.5%*,i,i,138.7*,0.142*
CCn1c(SCc2ccc(OC)c(F)c2)nc2ccccc2c1=O,-3.4,i,1.79,-11.6*,-20*,i,78.5%*,i,45.5%*,106.7*,i
O=C1CC(NS(=O)(=O)c2ccc3ccccc3c2)CN1c1ccccc1 (stereo not given),-21.0,i,-0.09,i,i,i,.,.,.,.,.
O=C(NCc1ccccc1)C1=C[C@H](c2ccc(Br)cc2)C[C@H](OCCCCO)O1,-8.6,i,-0.47,i,i,i,i,i,i,.,.
COc1ccc(Cn2nnnc2C(c2ccccn2)N2CCN(c3cc(Cl)ccc3C)CC2)cc1 (stereo not given),-1.1,i,0.31,-9.52*,-10.6*,i,43.5%*,i,44.0%*,101.0*,i
O=C(CN1CCN(c2ccccc2)CC1)Nc1ccc2c(c1)CCC2,-9.8,i,0.76,i,i,i,i,i,i,.,.
Cc1ccccc1OCC(O)CN1CCN(CCN2C(=O)c3cccc4cccc(c34)C2=O)CC1 (stereo not given),-9.9,i,0.09,i,i,i,i,i,i,.,.
CCOC(=O)C1(CCOc2ccccc2)CCN(Cc2ccc(F)c(OC)c2)CC1,-4.8,i,-1.79,i,i,i,i,i,i,.,.
CCCCN(CCCC)CC(O)COc1ccccc1C(=O)Nc1ccccc1 (stereo not given),-9.5,i,-0.96,-10.5*,-11*,i,50.0%*,i,39.5%*,112.3*,i
O=C(O)c1ccc(-c2nc(-c3ccccc3)c(-c3cccs3)[nH]2)cc1,-8.8,i,3.75,i,i,i,.,.,.,.,.
COCC(C)n1c(SCc2ccc(OC)c(F)c2)nc2ccccc2c1=O (stereo not given),-12.8,i,0.12,-11.2*,-18*,i,76.0%*,i,49.5%*,115.7*,i
CCOC(=O)C1CCN(C(=O)COc2cc(C)c(Br)cc2C)CC1,-7.7,i,0.92,-10.8*,i,i,i,i,i,77.7*,i
O=C(Nc1ccncc1)c1cc(-c2cccc(Br)c2)nc2ccccc12,-16.4,i,-0.05,i,i,i,.,.,.,.,.
CN(C)S(=O)(=O)N1CCCC(C(=O)c2ccc(-c3ccccc3)c(F)c2)C1 (stereo not given),-59.4,i,0.16,-10.8*,-8.38*,i,30.5%*,i,45.0%*,118.7*,i
O=C(CC(CC(=O)c1ccccc1)c1ccccc1)c1ccccc1,-9.7,i,0.83,-10.7*,-11.7*,i,36.5%*,i,34.0%*,110.3*,i
Clc1ccc(CSc2nnc(-c3sccc3-n3cccc3)o2)cc1,-17.8,6*,-2.54,-9.22*,-13.9*,i,49.5%*,i,i,100.7*,i

# Bioassay records: PubChem, Johns Hopkins Ion Channel Center
